Converted amounts (≈) assume the structure as drawn. The source made the active and inactive calls. The rule behind the calls is not given here.
What was measured:
Staphylococcus aureus [1] = experiment: Antimicrobial activity against methicillin-resistant Staphylococcus aureus by broth microdilution method; assay type: functional
HEK293 [2] = experiment: Cytotoxicity against human HEK293 cells assessed as reduction in cell viability at 50 ug/ml after 24 hrs by resazurin dye based method; conditions: hek293, 24 h
Procedure, shortened: (§1)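 HEK-293 human embryonic kidney cells were exposed to test compounds at 25 and 50 μg/mL and incubated for 24 h. Growth inhibition was read by resazurin assay and expressed as percent cell viability.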

[3] = tested on: Panel NCI-60 (60 carcinoma cell lines); experiment: Cytotoxicity against human NCI60 cells assessed as reduction in cell viability at 10 uM after 24 hrs by resazurin dye based method
Pseudomonas aeruginosa = experiment: Antimicrobial activity against Pseudomonas aeruginosa by broth microdilution method; assay type: functional, organism-based
Bacillus subtilis = experiment: Antimicrobial activity against Bacillus subtilis by broth microdilution method; assay type: functional
Staphylococcus aureus [4] = experiment: Antimicrobial activity against Staphylococcus aureus by broth microdilution method; assay type: functional
HEK293 [5] = experiment: Cytotoxicity against human HEK293 cells assessed as reduction in cell viability at 25 to 50 ug/ml after 24 hrs by resazurin dye based method; conditions: hek293, 24 h; procedure, shortened: as §1
Klebsiella aerogenes = experiment: Antimicrobial activity against Enterobacter aerogenes by broth microdilution method; assay type: functional, organism-based
Acinetobacter baumannii = experiment: Antimicrobial activity against Acinetobacter baumannii by broth microdilution method; assay type: functional
Staphylococcus aureus [6] = experiment: Growth inhibition of methicillin-sensitive Staphylococcus aureus UAMS-1 after 20 to 24 hrs by resazurin dye based method; assay type: functional
Staphylococcus aureus [7] = experiment: Growth inhibition of methicillin-resistant Staphylococcus aureus LAC after 20 to 24 hrs by resazurin dye based method; assay type: functional

Compound	MIC (Staphylococcus aureus [1])	Activity (HEK293 [2])	Activity [3]	MIC (Pseudomonas aeruginosa)	MIC (Bacillus subtilis)	MIC (Staphylococcus aureus [4])	Activity (HEK293 [5])	MIC (Klebsiella aerogenes)	MIC (Acinetobacter baumannii)	MIC (Staphylococcus aureus [6])	MIC (Staphylococcus aureus [7])
O=C(O)c1ccc(-n2cc(/C=N/Nc3ccccc3)c(-c3ccc(F)cc3F)n2)cc1	25 µg/mL (≈ 59.8 µM)	> 80%	Non-Toxic	inactive	25 µg/mL (≈ 59.8 µM)	25 µg/mL (≈ 59.8 µM)	Non-Toxic	inactive	25 µg/mL (≈ 59.8 µM)		
O=C(O)c1ccc(-n2cc(/C=N/Nc3ccc(C(F)(F)F)cc3)c(-c3ccc(F)c(F)c3)n2)cc1	0.78 µg/mL (≈ 1.6 µM)	> 80%	Non-Toxic	inactive	0.78 µg/mL (≈ 1.6 µM)	0.78 µg/mL (≈ 1.6 µM)	Non-Toxic	inactive	3.12 µg/mL (≈ 6.41 µM)	6.25 µg/mL (≈ 12.8 µM)	3.12 µg/mL (≈ 6.41 µM)
O=C(O)c1ccc(-n2cc(/C=N/Nc3ccc(Cl)cc3Cl)c(-c3ccc(F)cc3F)n2)cc1	0.78 µg/mL (≈ 1.6 µM)	> 80%	Non-Toxic	inactive	0.78 µg/mL (≈ 1.6 µM)	3.12 µg/mL (≈ 6.41 µM)	Non-Toxic	inactive	12.5 µg/mL (≈ 25.7 µM)	25 µg/mL (≈ 51.3 µM)	12.5 µg/mL (≈ 25.7 µM)
O=C(O)c1ccc(-n2cc(/C=N/Nc3ccc([N+](=O)[O-])cc3)c(-c3ccc(F)c(F)c3)n2)cc1	inactive			inactive	inactive	inactive		inactive	inactive		
O=C(O)c1ccc(-n2cc(/C=N/Nc3c(F)c(F)cc(F)c3F)c(-c3ccc(F)c(F)c3)n2)cc1	12.5 µg/mL (≈ 25.5 µM)			inactive	6.25 µg/mL (≈ 12.7 µM)	12.5 µg/mL (≈ 25.5 µM)		inactive	inactive		
O=C(O)c1ccc(-n2cc(/C=N/Nc3cccc(C(=O)O)c3)c(-c3ccc(F)cc3F)n2)cc1	inactive			inactive	inactive	inactive		inactive	inactive		
O=C(O)c1ccc(-n2cc(/C=N/Nc3ccc([N+](=O)[O-])cc3)c(-c3ccc(F)cc3F)n2)cc1	inactive			inactive	inactive	inactive		inactive	inactive		
O=C(O)c1ccc(-n2cc(/C=N/Nc3c(F)c(F)c(F)c(F)c3F)c(-c3ccc(F)cc3F)n2)cc1	inactive			inactive	inactive	inactive		inactive	inactive		
CN1CCN(/N=C/c2cn(-c3ccc(C(=O)O)cc3)nc2-c2ccc(F)cc2F)CC1	inactive			inactive	inactive	inactive		inactive	inactive		
COLISTIN				0.78 µg/mL				0.39 µg/mL	12.5 µg/mL		
O=C(O)c1ccc(-n2cc(/C=N/Nc3ccc(Br)cc3)c(-c3ccc(F)cc3F)n2)cc1	12.5 µg/mL (≈ 25.1 µM)	> 80%	Non-Toxic	inactive	12.5 µg/mL (≈ 25.1 µM)	12.5 µg/mL (≈ 25.1 µM)	Non-Toxic	inactive	1.56 µg/mL (≈ 3.14 µM)	25 µg/mL (≈ 50.3 µM)	25 µg/mL (≈ 50.3 µM)
O=C(O)c1ccc(-n2cc(/C=N/Nc3c(F)c(F)cc(F)c3F)c(-c3ccc(F)cc3F)n2)cc1	inactive			inactive	inactive	inactive		inactive	inactive		
O=C(O)c1ccc(N/N=C/c2cn(-c3ccc(C(=O)O)cc3)nc2-c2ccc(F)cc2F)cc1	inactive			inactive	inactive	inactive		inactive	inactive		
CN[C@H](CC(C)C)C(=O)N[C@H]1C(=O)N[C@@H](CC(N)=O)C(=O)N[C@H]2C(=O)N[C@H]3C(=O)N[C@H](C(=O)N[C@H](C(=O)O)c4cc(O)cc(O)c4-c4cc3ccc4O)[C@H](O)c3ccc(c(Cl)c3)Oc3cc2cc(c3O[C@@H]2O[C@H](CO)[C@@H](O)[C@H](O)[C@H]2O[C@H]2C[C@](C)(N)[C@H](O)[C@H](C)O2)Oc2ccc(cc2Cl)[C@H]1O [VANCOMYCIN]	12.5 µg/mL (≈ 8.63 µM)					6.25 µg/mL (≈ 4.31 µM)					
O=C(O)c1ccc(-n2cc(/C=N/Nc3cccc(F)c3)c(-c3ccc(F)c(F)c3)n2)cc1	12.5 µg/mL (≈ 28.6 µM)	> 80%	Non-Toxic	inactive	12.5 µg/mL (≈ 28.6 µM)	12.5 µg/mL (≈ 28.6 µM)	Non-Toxic	inactive	6.25 µg/mL (≈ 14.3 µM)		
O=C(O)c1ccc(N/N=C/c2cn(-c3ccc(C(=O)O)cc3)nc2-c2ccc(F)c(F)c2)cc1	inactive			inactive	inactive	inactive		inactive	inactive		
O=C(O)c1ccc(-n2cc(/C=N/Nc3ccc(Cl)cc3Cl)c(-c3ccc(F)c(F)c3)n2)cc1	1.56 µg/mL (≈ 3.2 µM)			inactive	0.78 µg/mL (≈ 1.6 µM)	1.56 µg/mL (≈ 3.2 µM)		inactive	3.12 µg/mL (≈ 6.41 µM)	6.25 µg/mL (≈ 12.8 µM)	6.25 µg/mL (≈ 12.8 µM)
O=C(O)c1ccc(-n2cc(/C=N/Nc3ccc(Br)cc3)c(-c3ccc(F)c(F)c3)n2)cc1	1.56 µg/mL (≈ 3.14 µM)	> 80%	Non-Toxic	inactive	1.56 µg/mL (≈ 3.14 µM)	3.12 µg/mL (≈ 6.27 µM)	Non-Toxic	inactive	0.78 µg/mL (≈ 1.57 µM)	12.5 µg/mL (≈ 25.1 µM)	12.5 µg/mL (≈ 25.1 µM)
O=C(O)c1ccc(-n2cc(/C=N/Nc3ccc(F)cc3)c(-c3ccc(F)c(F)c3)n2)cc1	25 µg/mL (≈ 57.3 µM)	> 80%	Non-Toxic	inactive	25 µg/mL (≈ 57.3 µM)	25 µg/mL (≈ 57.3 µM)	Non-Toxic	inactive	6.25 µg/mL (≈ 14.3 µM)		
O=C(O)c1ccc(-n2cc(/C=N/Nc3cc(F)ccc3F)c(-c3ccc(F)cc3F)n2)cc1	12.5 µg/mL (≈ 27.5 µM)			inactive	3.12 µg/mL (≈ 6.87 µM)	12.5 µg/mL (≈ 27.5 µM)		inactive	12.5 µg/mL (≈ 27.5 µM)		
O=C(O)c1ccc(-n2cc(/C=N/Nc3ccccc3F)c(-c3ccc(F)c(F)c3)n2)cc1	12.5 µg/mL (≈ 28.6 µM)	> 80%	Non-Toxic	inactive	12.5 µg/mL (≈ 28.6 µM)	12.5 µg/mL (≈ 28.6 µM)	Non-Toxic	inactive	6.25 µg/mL (≈ 14.3 µM)		
O=C(O)c1ccc(-n2cc(/C=N/Nc3ccccc3)c(-c3ccc(F)c(F)c3)n2)cc1	25 µg/mL (≈ 59.8 µM)	> 80%	Non-Toxic	inactive	25 µg/mL (≈ 59.8 µM)	25 µg/mL (≈ 59.8 µM)	Non-Toxic	inactive	6.25 µg/mL (≈ 14.9 µM)		
O=C(O)c1ccc(-n2cc(/C=N/Nc3cccc(F)c3)c(-c3ccc(F)cc3F)n2)cc1	25 µg/mL (≈ 57.3 µM)	> 80%	Non-Toxic	inactive	12.5 µg/mL (≈ 28.6 µM)	25 µg/mL (≈ 57.3 µM)	Non-Toxic	inactive	6.25 µg/mL (≈ 14.3 µM)		
O=C(O)c1cn(C2CC2)c2cc(N3CCNCC3)c(F)cc2c1=O [CIPROFLOXACIN]					1.56 µg/mL (≈ 4.71 µM)						
O=C(O)c1ccc(-n2cc(/C=N/Nc3ccccc3F)c(-c3ccc(F)cc3F)n2)cc1	25 µg/mL (≈ 57.3 µM)	> 80%	Non-Toxic	inactive	12.5 µg/mL (≈ 28.6 µM)	25 µg/mL (≈ 57.3 µM)	Non-Toxic	inactive	12.5 µg/mL (≈ 28.6 µM)		
O=C(O)c1ccc(-n2cc(/C=N/Nc3ccc(F)cc3)c(-c3ccc(F)cc3F)n2)cc1	25 µg/mL (≈ 57.3 µM)			inactive	6.25 µg/mL (≈ 14.3 µM)	25 µg/mL (≈ 57.3 µM)		inactive	6.25 µg/mL (≈ 14.3 µM)		
O=C(O)c1ccc(-n2cc(/C=N/Nc3cc(F)ccc3F)c(-c3ccc(F)c(F)c3)n2)cc1	inactive	69%	Non-Toxic	inactive	3.12 µg/mL (≈ 6.88 µM)	inactive	Non-Toxic	inactive	6.25 µg/mL (≈ 13.8 µM)		
CN1CCN(/N=C/c2cn(-c3ccc(C(=O)O)cc3)nc2-c2ccc(F)c(F)c2)CC1	inactive			inactive	inactive	inactive		inactive	inactive		
O=C(O)c1ccc(-n2cc(/C=N/N3CCCCC3)c(-c3ccc(F)cc3F)n2)cc1	inactive			inactive	inactive	inactive		inactive	inactive		
O=C(O)c1ccc(-n2cc(/C=N/Nc3ccc(Cl)cc3)c(-c3ccc(F)c(F)c3)n2)cc1	6.25 µg/mL (≈ 13.8 µM)	> 80%	Non-Toxic	inactive	6.25 µg/mL (≈ 13.8 µM)	6.25 µg/mL (≈ 13.8 µM)	Non-Toxic	inactive	1.56 µg/mL (≈ 3.44 µM)		

Source: ChEMBL document CHEMBL4229449, “Synthesis and antimicrobial studies of hydrazone derivatives of 4-[3-(2,4-difluorophenyl)-4-formyl-1H-pyrazol-1-yl]benzoic acid and 4-[3-(3,4-difluorophenyl)-4-formyl-1H-pyrazol-1-yl]benzoic acid” (Bioorg Med Chem Lett, 2018)
